The nature of data set [1]: folding enthalpy; higher = less favourable; fluorescence melt of hairpins on a sequencing array, two-state fit. Particulars: sodium 0.088 M. In a few lines:
(§1)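 Library hairpins on a sequenced MiSeq flow cell carried annealed Cy3 and quencher oligos, and their Cy3 fluorescence was imaged in 50 mM Na-HEPES pH 8.0 with 25 mM NaCl, in 2.5 °C steps up to 60 °C. Signals were normalised to Cy3 before quenching and to control constructs. Melting temperature and folding enthalpy were obtained from bootstrapped two-state fits, combined by inverse-variance weighting across four replicates, and the fitted temperatures were then raised by 9.35 °C to match UV melts.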

Data set [2] is described as follows: melting temperature; fluorescence melt of hairpins on a sequencing array, two-state fit, raised by 9.35 °C to match UV melts. The note with it: sodium 0.088 M. In a few lines:
as §1

GTAAGTGCGAAAGCATAC (((..(((....)))))): the folding enthalpy in data set [1] is -11.2 kcal/mol. In addition, the Tm in data set [2] was 27.2 °C.
With GTAAGTGGAAACGCTTAC (((((.(....).))))), in data set [1], the folding enthalpy is -27.6 kcal/mol. Besides, in data set [2], the Tm turned out to be 45.4 °C.
Turning to GTAAGTGGAAACGTTTAC ((((..(....)..)))), the folding enthalpy in data set [1] was -10.7 kcal/mol. The Tm in data set [2] was 27.5 °C.
The matching figures for GTAATACGAAAGTAATAC (((.(((....))).))): -20.2 kcal/mol and 34 °C.
For GTAATACGAAAGTATAC (((.(((....)))))), in that order: -16 kcal/mol and 34.5 °C.
The matching figures for GTAATCCGAAAGGAGTAC (((.(((....))).))): -28.5 kcal/mol and 49.9 °C.
As to GTAATCGAAAGATGTAC ((((((....))).))), the folding enthalpy in data set [1] was -16.9 kcal/mol. Further, the Tm in data set [2] came to 30.8 °C.
Turning to GTAATCGCGAAAGCGTAC (((..(((....)))))), in data set [1], the folding enthalpy was -6.16 kcal/mol. Besides, the Tm in data set [2] came out at 26.7 °C.
For GTAATGAAAATTAC (((((....))))), in that order: -15.6 kcal/mol and 34.1 °C.
Regarding GTAATGGGAAACTATTAC (((((.(....).))))), in data set [1], the folding enthalpy is -28.6 kcal/mol. The Tm in data set [2] is 34.5 °C.
Take GTAATTCCGAAAGGATAC (((..(((....)))))): the folding enthalpy in data set [1] was -10.6 kcal/mol. For the same sequence, the Tm in data set [2] amounted to 28.2 °C.
For GTAATTCGAAAGAACTAC (((.(((....))).))), the folding enthalpy in data set [1] was -14.6 kcal/mol. Besides, in data set [2], the Tm was determined as 30 °C.
For GTAATTCGAAAGAAGTAC (((.(((....))).))), the folding enthalpy in data set [1] was -25 kcal/mol. Further, the Tm in data set [2] was 42.3 °C.
As to GTACAACGAAAGTTATAC (((.(((....))).))), in data set [1], the folding enthalpy is -19.1 kcal/mol. Also, the Tm in data set [2] turned out to be 30.4 °C.
Regarding GTACAACGAAAGTTTTAC (((.(((....))).))), the folding enthalpy in data set [1] is -18.6 kcal/mol. In data set [2], the Tm was found to be 36.7 °C.
As for GTACAAGGAAACTTGTAC (((((((....))))))), the folding enthalpy in data set [1] is -38.9 kcal/mol. The Tm in data set [2] was 53.2 °C.
In the case of GTACACGAAAGTGCGTAC ((((((....)))..))), the folding enthalpy in data set [1] is -10.7 kcal/mol. Besides, the Tm in data set [2] was determined as 30.8 °C.
Turning to GTACACGAAAGTGGCTAC ((((((....)))..))), the folding enthalpy in data set [1] is -13.9 kcal/mol. Besides, the Tm in data set [2] worked out at 35.7 °C.
For the sequence GTACACGAAAGTGGTTAC ((((((....)))..))), in data set [1], the folding enthalpy is -10.7 kcal/mol. Moreover, the Tm in data set [2] amounted to 30.5 °C.
Consider GTACACGCGAAAGCGTAC (((..(((....)))))), for which the folding enthalpy in data set [1] was -8.06 kcal/mol. Besides, the Tm in data set [2] is 35.5 °C.
In the case of GTACACGGAAACGCGTAC ((((.((....)).)))), in data set [1], the folding enthalpy was -40.1 kcal/mol. Moreover, the Tm in data set [2] stood at 48.3 °C.
As for GTACAGCGAAAGCTCTAC (((.(((....))).))), the folding enthalpy in data set [1] was -17.3 kcal/mol. Moreover, in data set [2], the Tm was 29.5 °C.
As to GTACAGCGAAAGCTTTAC (((.(((....))).))), in data set [1], the folding enthalpy is -24.7 kcal/mol. The Tm in data set [2] amounted to 39.6 °C.
The matching figures for GTACATCGAAAGATATAC (((.(((....))).))): -16 kcal/mol and 29.6 °C.
On to GTACATGGAAACATGTAC (((((((....))))))), for which the folding enthalpy in data set [1] is -51.6 kcal/mol. The Tm in data set [2] came out at 55.7 °C.
The matching figures for GTACCACCGAAAGGTTAC (((..(((....)))))): -11.5 kcal/mol and 21.6 °C.
Take GTACCACGAAAGTGCTAC (((.(((....))).))): the folding enthalpy in data set [1] is -13.7 kcal/mol. Further, the Tm in data set [2] was determined as 33.6 °C.
For GTACCAGGAAACTGGTAC (((((((....))))))), in that order: -40.4 kcal/mol and 62.2 °C.
For GTACCCCGAAAGGGTTAC (((.(((....))).))), in data set [1], the folding enthalpy was -19.6 kcal/mol. For the same sequence, in data set [2], the Tm was determined as 41.8 °C.
For the sequence GTACCCGAAAGGGGTTAC ((((((....)))..))), the folding enthalpy in data set [1] was -10.1 kcal/mol. The Tm in data set [2] worked out at 35.2 °C.
Turning to GTACCCGAAAGGGTCTAC ((((((....)))..))), the folding enthalpy in data set [1] was -10.7 kcal/mol. For the same sequence, the Tm in data set [2] was 42.2 °C.
The matching figures for GTACCCGAAAGGGTGTAC ((((((....)))..))): -10.1 kcal/mol and 40.3 °C.
For GTACCCGAAAGGGTTTAC ((((((....)))..))), the folding enthalpy in data set [1] is -8.12 kcal/mol. Besides, the Tm in data set [2] was determined as 33 °C.
As to GTACCCGGAAACAGGTAC (((((.(....).))))), the folding enthalpy in data set [1] was -25.7 kcal/mol. Also, in data set [2], the Tm worked out at 39.4 °C.
For GTACCGCGAAAGCGTAC (((.(((....)))))), in that order: -14.1 kcal/mol and 51.1 °C.
In the case of GTACCGCGAAAGCGTTAC (((.(((....))).))), in data set [1], the folding enthalpy was -21 kcal/mol. Further, the Tm in data set [2] was 42.9 °C.

The values above are taken from the array DNA melting data of Ke et al. (doi:10.1101/2024.01.08.574731).
